From paper PMC5071122 (The Pediatric infectious disease journal, 2016)
Like-named read-outs stand apart in the source and are kept apart here. Starred links: 1 amine or outer side, 2 acyl side, 3 side chain; linkers in the order of their positions; H or OH if unused. Positions of bridges follow the written chain, without caps; N, C: chain ends. Non-standard residues stand in square brackets, D forms with d. Residues, ends and D or L forms follow the SMILES beside them. *: point of attachment. hTyr(3S-OH,4S-OH,3'-OSO3H) = N[C@H](C(=O)O)[C@H](O)[C@@H](O)c1ccc(O)c(OS(=O)(=O)O)c1; Orn(4R-OH,5R-OH) = O=C([C@H](C[C@@H](O)[C@@H](O)N[*:3])N[*:1])[*:2]; Pro(3S-OH,4S-Me) = C[C@H]1CN[C@H](C(=O)O)[C@H]1O; X1 = CCCCCOc1ccc(-c2cc(-c3ccc(C(=O)*)cc3)no2)cc1; Gln(3R-OH) = NC(=O)C[C@@H](O)[C@H](N)C(=O)O; Hyp = O=C(O)[C@@H]1C[C@@H](O)CN1

Legend:
[1] = Open-label PK trial of IV micafungin in infants on ECMO; conditions: human, in vivo
[2] = Observed micafungin exposure; format: in vivo, infants; conditions: 4 mg/kg IV every 24h
Outline: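 Infants on ECMO, prophylactic arm, given IV test compound 4 mg/kg every 24h for up to 8 days. EDTA arterial plasma sampled around dose 4, from pre-infusion to 22-24h post-infusion, and assayed by HPLC-fluorescence (LLOQ 0.05 mg/L). AUC0-24 was computed from observed data by the linear-up log-down trapezoidal method and compared with the therapeutic target of 75-139 mg*h/L.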

[3] = Safety: adverse events in infants on ECMO receiving micafungin; format: in vivo
[4] = cited from earlier work
[5] = ref 33; cited from earlier work
[6] = cited from earlier work; remark: listed apart in the source
[7] = via hepatic transporter proteins; cited from earlier work
[8] = neonatal trial of 15 mg/kg/day; standard deviation 99; cited from earlier work
[9] = phase III efficacy trial, used as target efficacy exposure; cited from earlier work
[10] = infants and children receiving micafungin; cited from earlier work
[11] = cited from earlier work; remark: listed apart in the source
Candida spp = conditions: ref 6-8; cited from earlier work

CCCCCOc1ccc(-c2cc(-c3ccc(C(=O)N[C@H]4C[C@@H](O)[C@@H](O)NC(=O)[C@@H]5[C@@H](O)[C@@H](C)CN5C(=O)[C@H]([C@H](O)CC(N)=O)NC(=O)[C@H]([C@H](O)[C@@H](O)c5ccc(O)c(OS(=O)(=O)O)c5)NC(=O)[C@@H]5C[C@@H](O)CN5C(=O)[C@H]([C@@H](C)O)NC4=O)cc3)no2)cc1 [micafungin] (X1-[Orn(4R-OH,5R-OH)]T[Hyp][hTyr(3S-OH,4S-OH,3'-OSO3H)][Gln(3R-OH)][Pro(3S-OH,4S-Me)]; lactam 1-C)
Vd [1]: 0.64 L/kg
clearance [1]: 0.683 mL/min/kg
Infants with a hemofilter achieving AUC0-24 within or above the therapeutic target range ([2]; after dose 1 and 4, Two/4 infants): 50%
Infants within the therapeutic range after dose 4 ([2]; prophylactic arm, 3/5 infants sampled around dose 4): 60%
Infants achieving the therapeutic exposure target (75-139 mg*h/L) after a single dose ([2]; prophylactic arm, 5/11 infants): 45%
Deaths considered related to micafungin ([3]; 12 infants on ECMO, study period): None
Tolerability ([3]; cohort of infants supported by ECMO): well tolerated
Protein bound ([4]; ref 14): > 99%
Protein bound ([4]; ref 33): > 99%
logP [5]: −1.5
V reported in infants not on ECMO ([6]; ref 15, 25): 0.34 to 0.54 L/kg
CL, previously reported values for infants not supported by ECMO ([6]; ref 19, 24-26): 0.333 to 0.65 mL/min/kg
Excreted primarily unchanged into bile and feces [7]: 71%
Mean (standard deviation) exposure deemed safe [8]: 438 µg·h/mL
AUC0-24 range, exposure of adult participants who cleared their fungal infection [9]: 75 to 139 µg·h/mL
Hypokalemia, proportion of infants and children [10]: 2%
Liver toxicity, proportion of infants and children [10]: 3%
Time reconstituted micafungin is stable ([11]; reconstituted, room temperature, exposed to light): up to 24 hours
Light sensitivity ([11]; ref 16): light-sensitive
Activity against a broad spectrum of Candida spp (Candida spp): fungicidal
Biofilm penetration (Candida spp): can penetrate biofilms
